Results on 1 compound are retold here after ChEMBL document CHEMBL4813921, “Optimization of WZ4003 as NUAK inhibitors against human colorectal cancer” (Eur J Med Chem, 2021).

The source made the active and inactive calls. The calls are words filed in the database; no cut-off is given here.

Series [1] concerns SW480. Briefly: Induction of cell cycle arrest in human SW480 cells assessed as reduction in accumulation at S phase at 10 uM measured after 48 hrs by PI/RNaseA staining based flow cytometry assay. Format: functional. (Flow cytometry measures light scatter and fluorescence of single cells or particles in a stream.)
Series [2] relates to SW480. Briefly: Induction of cell cycle arrest in human SW480 cells assessed as reduction in accumulation at G1 phase at 10 uM measured after 48 hrs by PI/RNaseaA staining based flow cytometry assay. Format: functional.
Series [3] has as its target T1, NUAK family SNF1-like kinase 2 (Homo sapiens) (UniProt Q9H093).
T1 sequence (whole entry): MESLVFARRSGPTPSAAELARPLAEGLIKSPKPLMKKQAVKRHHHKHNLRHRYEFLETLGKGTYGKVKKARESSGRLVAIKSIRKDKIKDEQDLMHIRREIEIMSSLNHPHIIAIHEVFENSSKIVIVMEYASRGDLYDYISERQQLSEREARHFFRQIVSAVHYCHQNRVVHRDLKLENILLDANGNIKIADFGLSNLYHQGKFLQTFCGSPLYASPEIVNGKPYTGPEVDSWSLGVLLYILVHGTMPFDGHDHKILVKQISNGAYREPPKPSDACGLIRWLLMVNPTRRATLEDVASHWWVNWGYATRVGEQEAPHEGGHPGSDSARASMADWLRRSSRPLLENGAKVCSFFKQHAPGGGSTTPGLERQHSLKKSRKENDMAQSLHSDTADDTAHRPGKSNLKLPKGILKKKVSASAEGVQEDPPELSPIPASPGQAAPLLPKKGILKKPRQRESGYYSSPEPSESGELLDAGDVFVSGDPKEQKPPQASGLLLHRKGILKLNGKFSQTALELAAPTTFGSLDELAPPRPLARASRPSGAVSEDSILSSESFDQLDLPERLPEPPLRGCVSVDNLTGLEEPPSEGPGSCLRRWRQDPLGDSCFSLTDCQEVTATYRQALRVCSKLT
Briefly: Inhibition of NUAK2 (unknown origin) at 10 uM using CHKtide as substrate in presence of ATP measured after 60 mins by ADP-Glo assay.

Series [4] deals with SW480. Briefly: Antiproliferative activity against human SW480 cells assessed as reduction in cell viability at 10 uM measured after 1 to 5 days by MTT assay relative to control. The conditions noted are these: time 1-5 day. Type of series: functional, cell-based. An outline of the steps:
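MTT viability read daily over 1–5 days of exposure to 10 μM compound; mean ± SD, n = 3.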
A general note: Formazan colour is commonly taken as a measure of viable cells.

For series [5], the target named is T2, NUAK family SNF1-like kinase 1 (Homo sapiens) (UniProt O60285).
T2 sequence (whole entry): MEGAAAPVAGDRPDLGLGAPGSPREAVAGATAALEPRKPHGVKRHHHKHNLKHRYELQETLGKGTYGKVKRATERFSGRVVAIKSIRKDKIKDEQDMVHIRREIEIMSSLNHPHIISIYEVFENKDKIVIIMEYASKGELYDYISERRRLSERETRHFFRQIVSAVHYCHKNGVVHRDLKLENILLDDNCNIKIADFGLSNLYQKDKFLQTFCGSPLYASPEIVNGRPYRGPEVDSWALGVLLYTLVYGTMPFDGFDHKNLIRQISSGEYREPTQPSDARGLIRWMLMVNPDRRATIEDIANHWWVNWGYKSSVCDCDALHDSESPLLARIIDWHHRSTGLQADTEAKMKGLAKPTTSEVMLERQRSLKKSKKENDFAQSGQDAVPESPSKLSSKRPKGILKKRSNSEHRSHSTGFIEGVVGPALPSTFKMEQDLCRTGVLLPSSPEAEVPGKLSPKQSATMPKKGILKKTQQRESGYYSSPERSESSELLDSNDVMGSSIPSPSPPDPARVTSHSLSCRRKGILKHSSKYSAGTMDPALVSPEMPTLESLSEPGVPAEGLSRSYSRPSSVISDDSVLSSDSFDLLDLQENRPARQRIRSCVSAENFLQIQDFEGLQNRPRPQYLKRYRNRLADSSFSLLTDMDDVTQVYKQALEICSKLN
Briefly: Inhibition of NUAK1 (unknown origin) at 10 uM using CHKtide as substrate in presence of ATP measured after 60 mins by ADP-Glo assay. (ADP-Glo turns the ADP formed in a reaction into a luminescent signal.)

Series [6] concerns HCT-116. Briefly: Antiproliferative activity against human HCT-116 cells at 2.5 to 10 uM measured after 48 hrs by EdU staining based assay. Type of series: functional, cell-based. The conditions noted are these: dose 2.5-10 µM. An outline of the steps: (§1)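 Cells exposed to a range of compound concentrations for 48 h, then EdU click-chemistry staining with DAPI counterstain. Confocal high-content imaging; DAPI-positive nuclei counted as total and EdU-positive as proliferating.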

Series [7] deals with U2OS. Briefly: Induction of apoptosis in human U2OS cells assessed as viable cells at 10 uM measured after 48 hrs by Annexin V-FITC/PI staining based flow cytometry method (reference value: 95.5%). Type of series: functional. The conditions noted are these: read-out: Activity.
The test system of series [8] is HCT-116. Briefly: Induction of apoptosis in human HCT-116 cells assessed as late apoptotic cells at 10 uM measured after 48 hrs by Annexin V-FITC/PI staining based flow cytometry method (reference value: 1.6%). Format: functional.
Series [9] in a line: Toxicity against BALB/c-nu/nu mouse xenografted with human SW480 cells assessed as morphological changes in liver at 10 to 20 mg/kg, ip administered every 2 days for 18 days by H and E staining based analysis. The conditions noted are these: in vivo, 432 h, dose 10-20 mg/kg, time 18 day. Format: organism-based. Summed up: (§2)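 After 18 days of ip dosing every two days in SW480-xenografted nude mice, heart, liver, spleen, lung and kidney harvested, sectioned, HE-stained, examined at ×400.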

The test system of series [10] is U2OS. Briefly: Induction of ROS generation in human U2OS cells at 10 uM measured after 48 hrs by DCFH-DA staining based flow cytometry method. Format: functional, cell-based. Summed up: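 Cells treated at 10 μM for 48 h, ROS measured by flow cytometry. Fluorescence intensity expressed relative to vehicle-treated controls; mean ± SEM from 3 independent experiments.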

Series [11] relates to HCT-116. Briefly: Induction of apoptosis in human HCT-116 cells assessed as viable cells at 10 uM measured after 48 hrs by Annexin V-FITC/PI staining based flow cytometry method (reference value: 95.4%). Type of series: functional. The settings on record: read-out: Activity.
Series [12] concerns HCT-116. Briefly: Induction of cell cycle arrest in human HCT-116 cells assessed as reduction in accumulation at G1 phase at 10 uM measured after 48 hrs by PI/RNaseA staining based flow cytometry assay. Type of series: functional.
Series [13] relates to U2OS. Briefly: Induction of cell cycle arrest in human U2OS cells assessed as reduction in accumulation at S phase at 10 uM measured after 48 hrs by PI/RNaseA staining based flow cytometry assay. Format: functional.
The subject of series [14] is HCT-116. Briefly: Inhibition of colony formation in human HCT-116 cells measured after 14 days by crystal violet staining based microcopic analysis. Format: functional, cell-based. The settings on record: dose 0.5-2 µM, time 14.0 day. Summed up:
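Clonogenic assay with 14-day exposure to a range of compound concentrations; colonies stained with crystal violet and imaged by microscopy; compared with untreated cells.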

The test system of series [15] is U2OS. Briefly: Antiproliferative activity against human U2OS cells at 2.5 to 10 uM measured after 48 hrs by EdU staining based assay. The settings on record: dose 2.5-10 µM. Type of series: functional, cell-based. Summed up:
as §1

A short description of series [16]: Toxicity against BALB/c-nu/nu mouse xenografted with human SW480 cells assessed as morphological changes in kidney at 10 to 20 mg/kg, ip administered every 2 days for 18 days by H and E staining based analysis. Type of series: organism-based. The conditions noted are these: in vivo, 432 h, dose 10-20 mg/kg, time 18 day. An outline of the steps:
as §2

Usually inhibition stands for the percentage by which the read-out fell short of the control. Turning to `CCC(=O)Nc1cccc(Oc2nc(Nc3ccc(N4CCN(C)CC4)cc3)ncc2Cl)c1`, the result in the series with SW480 [1], in the series on SW480 [2], with SW480 [4], in the series with HCT-116 [6], in the series with U2OS [10] and with HCT-116 [12] was Active. The outcome with U2OS [13] and with U2OS [15] was Active. In addition, the inhibition in series [3] was 82.5%; in [5], 92.9%; in the series on HCT-116 [14], “Dose-Dependent Effect”. The viability at 10 µM was found to be 81.6% in the series on U2OS [7] and 46% in the series with HCT-116 [11]. Besides, the Activity in the series on HCT-116 [8] is reported as 10%; in series [9], “Non-Toxic”; in series [16], “Non-Toxic”.
